Assay results: the array DNA melting data of Ke et al. (doi:10.1101/2024.01.08.574731)

Experiments:
[1] = folding enthalpy; higher = less favourable; fluorescence melt of hairpins on a sequencing array, two-state fit; conditions: sodium 0.088 M
Outline: (§1)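 Hairpins were imaged by Cy3 fluorescence on a sequenced MiSeq flow cell with annealed Cy3 and quencher oligos, in 50 mM Na-HEPES pH 8.0, 25 mM NaCl, in 2.5 °C steps up to 60 °C. Bootstrapped two-state fits of normalised signals gave melting temperature and folding enthalpy. Four replicates were combined by inverse variance, and fitted temperatures were raised by 9.35 °C to match UV melts.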

[2] = melting temperature; fluorescence melt of hairpins on a sequencing array, two-state fit, raised by 9.35 °C to match UV melts; conditions: sodium 0.088 M
Outline: as §1

Row | Sequence | folding enthalpy [1] | Tm [2]
1 | CGACCGGAAACGGCTTCG ((((((....)))..))) | -17 kcal/mol | 28.5 °C
2 | GCAGCTGGAAACAACTGC ((((.((....)).)))) | -39.9 kcal/mol | 46.6 °C
3 | GGTCTGCGAAAGCACACC (((.(((....))).))) | -20.9 kcal/mol | 42.1 °C
4 | GATCTATCGTAGATC ((((((...)))))) | -12.9 kcal/mol | 38.4 °C
5 | GCATACGAAAGTACATGC ((((((....)))..))) | -26.9 kcal/mol | 38.9 °C
6 | GCGCTGCGAAAGCTACGC (((..((....))..))) | -23 kcal/mol | 55.8 °C
7 | GCAATGGAAACATTGC ((((((....)))))) | -42.1 kcal/mol | 58.1 °C
8 | GATCTGGCGCCAGATC ((((((....)))))) | -47.8 kcal/mol | 60.5 °C
9 | GATGGTGGAAACGCTATC (((.(.(....).).))) | -16.2 kcal/mol | 31.3 °C
10 | GGTTTGCGAAAGCACACC (((.(((....))).))) | -28.2 kcal/mol | 51.7 °C
11 | GTTATGGGAAACCGTAAC ((((.((....)).)))) | -33.2 kcal/mol | 44.2 °C
12 | GTTCTGGGAAACTAGAGC (.(((.(....).))).) | -8.92 kcal/mol | 24.9 °C
13 | GTGCTAACGAAAGTTCAC (((..(((....)))))) | -7.2 kcal/mol | 25.4 °C
14 | GACCGGACGAAAGTCGTC (((..(((....)))))) | -12.1 kcal/mol | 37.1 °C
15 | GACGGCGAAAGCCGGGTC ((((((....)))..))) | -11.3 kcal/mol | 68.2 °C
16 | GGCCGTGGAAACATGGCC ((((.((....)).)))) | -44.6 kcal/mol | 61.8 °C
17 | GGCCTAGCGAAAGCTGCC (((..(((....)))))) | -20.4 kcal/mol | 47.1 °C
18 | GCATTTGGAAACAAACGC ((.((((....)))).)) | -30.1 kcal/mol | 37.2 °C
19 | GCACGGCGAAAGCCAAGC ((..(((....)))..)) | -15.4 kcal/mol | 46.6 °C
20 | GAAAGCACGAAAGTGTTC (((..(((....)))))) | -9.28 kcal/mol | 24 °C
21 | GCATGAACGAAAGTTTGC (((..(((....)))))) | -20.5 kcal/mol | 33.9 °C
22 | GATTTGGGAAACCAGATC (((.(((....))).))) | -35.9 kcal/mol | 37.7 °C
23 | GTTGGCGGAAACGCTAAC (((.(((....))).))) | -30.9 kcal/mol | 53.1 °C

Row | Sequence | folding enthalpy [1] | Tm [2]
24 | GAGATGGGAAACCACCTC (((.(((....))).))) | -31.1 kcal/mol | 36.1 °C
25 | GCAAACGAAAGTTAATGC ((((((....)))..))) | -14.7 kcal/mol | 30.6 °C
26 | GAACAAGGAAACTTGTTC (((((((....))))))) | -44.9 kcal/mol | 53 °C
27 | GCCGGAGGAAACTCCGAC (.(((((....))))).) | -13.1 kcal/mol | 49.9 °C
28 | CGTATCGGAAACGAGACG (((.(((....))).))) | -35.2 kcal/mol | 53.3 °C
29 | GTAACGGGAAACCGTCAC ((.((((....)))).)) | -16.4 kcal/mol | 35.7 °C
30 | GTATTCCGAAAGGATTAC (((.(((....))).))) | -28.2 kcal/mol | 43.5 °C
31 | GCTCGCGAAAGCGCAAGC ((((((....)))..))) | -12.4 kcal/mol | 48.5 °C
32 | GCGGCGAACCGC ((((....)))) | -18.9 kcal/mol | 56.9 °C
33 | GGCAACGGAAACATTGCC (((((.(....).))))) | -31.6 kcal/mol | 45.1 °C
34 | GATCGAAAAATCGATC ((((((....)))))) | -25.5 kcal/mol | 43.9 °C
35 | GGCAACGAAAGTTGCGCC ((((((....)))..))) | -7.94 kcal/mol | 59.2 °C
36 | GCCCGGCGAAAGCCACGC ((..(((....)))..)) | -8.86 kcal/mol | 35.9 °C
37 | GAGACCGGAAACAGTCTC (((((.(....).))))) | -27.5 kcal/mol | 40.4 °C
38 | GGGGAAACGAAAGTTCCC (((..(((....)))))) | -22.1 kcal/mol | 52 °C
39 | GATCCTTAAGAGGATC ((((((....)))))) | -38.1 kcal/mol | 50.9 °C
40 | GCAAGAGGAAACCCTTGC (((((.(....).))))) | -25.9 kcal/mol | 45.3 °C
41 | GTAGACGAAAGTCCTAC ((((((....))).))) | -19.7 kcal/mol | 36.4 °C
42 | GGCTTGACGAAAGTCGCC (((..(((....)))))) | -14.5 kcal/mol | 55.2 °C
43 | GATCTTATGAAGATC ((((((...)))))) | -28.1 kcal/mol | 42.4 °C
44 | GATCCGAAACCGGATC ((((((....)))))) | -38 kcal/mol | 53.4 °C
45 | GATTACCGAAAGGTGATC (((.(((....))).))) | -37.5 kcal/mol | 51.8 °C
46 | GGATGGGGAAACCCATCC (((((((....))))))) | -46.7 kcal/mol | 66.4 °C

Row | Sequence | folding enthalpy [1] | Tm [2]
47 | GACATAGCGAAAGCTGTC (((..(((....)))))) | -20.5 kcal/mol | 47.1 °C
48 | CGCGGAACAGTCCGCG ((((((....)))))) | -33.1 kcal/mol | 67.2 °C
49 | GCGTAACGAAAGTTTCGC (((.(((....))).))) | -41.3 kcal/mol | 57 °C
50 | GTGGATGGAAACATTCAC (((.(((....))).))) | -45.5 kcal/mol | 46.6 °C
51 | GCCTCCGAAAGGAGCGGC ((((((....)))..))) | -15.6 kcal/mol | 52.3 °C
52 | GTACTCGAAAGAGTTTAC ((((((....)))..))) | -9.32 kcal/mol | 30 °C
53 | GTGATCGAAAGATCCAC ((((((....))).))) | -13.3 kcal/mol | 43.9 °C
54 | GCGAGTTGTCGC ((((....)))) | -15.5 kcal/mol | 50.9 °C
55 | GAGAGGGGAAACCCTCCC (.(((((....))))).) | -13.7 kcal/mol | 41.2 °C
56 | GCCGCGCGAAAGCCAGGC (((..((....))..))) | -27.8 kcal/mol | 62 °C
57 | GCCACCGAAAGGTGCGGC ((((((....)))..))) | -13.1 kcal/mol | 60.8 °C
58 | GCGCTGCGAAAGCGGGGC ((.(.((....)).).)) | -28.8 kcal/mol | 67.8 °C
59 | GCTAAGCGAAAGCATTGC ((.(.((....)).).)) | -19.9 kcal/mol | 36.2 °C
60 | GCTGAGCGAAAGCCAAGC (((..((....))..))) | -18.8 kcal/mol | 48.6 °C
61 | GATTACGAAAGTATGATC ((((((....)))..))) | -6.67 kcal/mol | 14.5 °C
62 | GTGGACGGAAACATCCAC (((((.(....).))))) | -31.8 kcal/mol | 43.6 °C
63 | GCGATCACTCGC ((((....)))) | -26 kcal/mol | 47.2 °C
64 | GGCCATGGAAACGTGGTC (.(((.(....).))).) | -33.2 kcal/mol | 45.2 °C
65 | GCCCAACGAAAGTTCGGC (((.(((....))).))) | -29.9 kcal/mol | 45.5 °C
66 | GGGCGCCCGAAAGGGCCC (((..(((....)))))) | -11.5 kcal/mol | 59.5 °C
67 | GCCACCGAAAGGTTAGGC ((((((....)))..))) | -25.5 kcal/mol | 51.1 °C
68 | GTGGAACGAAAGTTACAC (((.(((....))).))) | -40.4 kcal/mol | 57 °C
69 | GCGTAGCGAAAGCCCCGC (((..((....))..))) | -6.69 kcal/mol | 35.9 °C

Row | Sequence | folding enthalpy [1] | Tm [2]
70 | GGCGACGGAAACGTCGTC (.(((((....))))).) | -26.5 kcal/mol | 67.9 °C
71 | GGGCGAGGAAACCCACCC (((.(.(....).).))) | -16.4 kcal/mol | 30.9 °C
72 | GCGAACTCGAAAGAGCGC (((..(((....)))))) | -27.6 kcal/mol | 49.3 °C
73 | GTTAGGGGAAACCTTAAC ((((.((....)).)))) | -22.3 kcal/mol | 33.4 °C
74 | GCGCAGGGAAACCCGCGC ((((.((....)).)))) | -34 kcal/mol | 66.8 °C
75 | GTGTTCTCGAAAGAGCAC (((..(((....)))))) | -24.7 kcal/mol | 41.8 °C
76 | GCTCAAGGAAACTTGGGC ((.((((....)))).)) | -37.4 kcal/mol | 50 °C
77 | GACGAGCGAAAGCTAGTC (((.(((....))).))) | -31 kcal/mol | 56.8 °C
78 | GAACAGGGAAACTTGTTC (((((.(....).))))) | -27.2 kcal/mol | 37.1 °C
79 | GTATTGGGAAACCAACAC ((.((((....)))).)) | -15 kcal/mol | 31.4 °C
80 | GATTCAGGAAACCGAATC (((((.(....).))))) | -26.2 kcal/mol | 36 °C
81 | GCGTTCCCGAAAGGGCGC (((..(((....)))))) | -27.2 kcal/mol | 53.9 °C
82 | GCGTTGTCGAAAGACCGC (((..(((....)))))) | -27.1 kcal/mol | 50.6 °C
83 | GCTGCGGCGAAAGCCAGC (((..(((....)))))) | -10.7 kcal/mol | 57.4 °C
84 | GGCGCAGCGAAAGCTGCC (((..(((....)))))) | -6.91 kcal/mol | 52.6 °C
85 | GCTCTGCGAAAGCCCAGC (((..((....))..))) | -9.22 kcal/mol | 30.5 °C
86 | GAATTAGGAAACTAGTTC (((.(((....))).))) | -16.8 kcal/mol | 27.1 °C
87 | GAGAGGGCGAAAGCCCTC (((..(((....)))))) | -6.41 kcal/mol | 66.5 °C
88 | GATCGTAGCGACGATC ((((((....)))))) | -38.9 kcal/mol | 54.9 °C
89 | GCCTAGGAAACTAGGC ((((((....)))))) | -36.2 kcal/mol | 58.7 °C
90 | GATCTGGAATCAGATC ((((((....)))))) | -40.5 kcal/mol | 54.3 °C
91 | GTCTGCGGAAACGCAGGC (.(((((....))))).) | -19.6 kcal/mol | 63.9 °C
